Reference: ChEMBL document CHEMBL1145632, “Sulfamoyl benzamides as novel CB2 cannabinoid receptor ligands” (Bioorg Med Chem Lett, 2008)
Activity calls are given as the source filed them.

Tests used:
[1] = system: Rattus norvegicus; experiment: Antiallodynic effect in rat hind paw incision-induced nociception model at 3 mg/kg, sc; assay type: functional, organism-based; design: dose 3 mg/kg
Outline: (§1)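 Rats with L5 spinal nerve ligation or hindpaw incision were dosed as stated. Read-out was paw-withdrawal threshold of the left hindpaw, reported as group mean ± SEM. Groups were compared by one-way ANOVA with protected t-test against the vehicle-treated surgery group.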

[2] = system: Rattus norvegicus; experiment: Reversal of nerve injury-induced tactile allodynia in rat L5 spinal nerve ligation-induced nociception model at 60 mg/kg, ip; assay type: functional, organism-based; design: dose 60 mg/kg; outline: as §1
[3] = species on record: Homo sapiens; experiment: Selectivity ratio of Ki for human cloned CB1 receptor to Ki for human cloned CB2 receptor
Outline: (§2)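 Competition binding of 0.2–0.6 nM [3H]CP55940 to membranes from cells expressing cloned human CB1 or CB2 receptors. Buffer: 50 mM Tris-HCl pH 7.0, 5.0 mM MgCl2, 1.0 mM EGTA, 1.0 mg/mL fatty-acid-free BSA. Incubation was 120 min at 30 °C for CB1 and 60 min at room temperature for CB2. Samples were filtered and counted by scintillation. Nonspecific binding was set with 10 µM WIN55212-2. Ratio is Ki CB1/Ki CB2.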

[4] = species on record: Homo sapiens; experiment: Selectivity ratio of EC50 for human cloned CB1 receptor to EC50 for human cloned CB2 receptor
[5] = target: T1, Cannabinoid receptor 1 (Homo sapiens, UniProt P21554); experiment: Displacement of [3H]CP-55940 from human cloned CB1 receptor; outline: as §2
T1 sequence (P21554 whole entry): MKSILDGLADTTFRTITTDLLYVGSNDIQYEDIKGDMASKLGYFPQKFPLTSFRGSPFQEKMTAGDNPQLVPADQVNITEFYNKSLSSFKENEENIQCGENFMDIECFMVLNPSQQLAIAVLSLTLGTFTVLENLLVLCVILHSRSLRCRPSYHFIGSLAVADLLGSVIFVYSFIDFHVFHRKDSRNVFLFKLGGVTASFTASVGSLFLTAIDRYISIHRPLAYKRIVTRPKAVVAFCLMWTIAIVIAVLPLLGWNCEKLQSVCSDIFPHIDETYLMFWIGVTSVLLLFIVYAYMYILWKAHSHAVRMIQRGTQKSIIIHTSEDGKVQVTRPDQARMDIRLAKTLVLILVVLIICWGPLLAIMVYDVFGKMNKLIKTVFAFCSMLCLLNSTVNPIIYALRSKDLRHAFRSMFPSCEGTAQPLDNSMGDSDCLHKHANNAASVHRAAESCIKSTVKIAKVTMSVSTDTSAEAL

[6] = target: T2, Cannabinoid receptor 2 (Homo sapiens, UniProt P34972); experiment: Displacement of [3H]CP-55940 from human cloned CB2 receptor; outline: as §2
T2 sequence (P34972 whole entry): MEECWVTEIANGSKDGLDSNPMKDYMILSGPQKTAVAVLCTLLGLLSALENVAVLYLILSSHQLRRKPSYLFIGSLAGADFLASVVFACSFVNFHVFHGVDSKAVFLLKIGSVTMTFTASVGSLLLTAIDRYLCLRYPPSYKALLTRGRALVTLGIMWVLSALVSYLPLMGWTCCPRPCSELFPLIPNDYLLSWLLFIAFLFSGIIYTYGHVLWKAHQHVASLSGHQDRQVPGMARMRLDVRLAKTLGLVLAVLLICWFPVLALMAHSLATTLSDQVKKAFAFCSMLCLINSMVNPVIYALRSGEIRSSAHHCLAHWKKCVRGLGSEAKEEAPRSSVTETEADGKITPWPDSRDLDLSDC

[7] = target: T1, Cannabinoid receptor 1; experiment: Agonist activity at human cloned CB1 receptor by [35S]GTPgammaS binding assay; assay type: functional
[8] = target: T2, Cannabinoid receptor 2; experiment: Agonist activity at human cloned CB2 receptor by [35S]GTP-gamma-S binding assay; assay type: functional
Outline: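 Stimulation of [35S]GTPγS binding used 25 µg membrane protein from cells expressing cloned human CB2. Mix: 100–150 pM [35S]GTPγS, 150 mM NaCl, 45 mM MgCl2, 3 µM GDP, 0.4 mM DTT, 1.0 mM EGTA, 1 mg/mL fatty-acid-free BSA in 50 mM Tris-HCl pH 7.0. Incubation was 6 h at room temperature, read by scintillation. Stimulation over basal (no agonist) is expressed as % of 10 µM WIN55212-2.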

[9] = system: Rattus norvegicus; experiment: Reversal of nerve injury-induced tactile allodynia in rat L5 spinal nerve ligation-induced nociception model at 3 mg/kg, ip; assay type: functional, organism-based; design: dose 3 mg/kg; outline: as §1
[10] = system: Rattus norvegicus; experiment: Toxicity in rat assessed as induction of catalepsy at 6 mg/kg, ip; assay type: organism-based; design: dose 6 mg/kg, route intraperitoneal; settings: in vivo
[11] = system: Rattus norvegicus; experiment: Antiallodynic effect in rat hind paw incision-induced nociception model at 10 mg/kg, ip; assay type: functional, organism-based; design: dose 10 mg/kg; outline: as §1
[12] = system: Rattus norvegicus; experiment: Toxicity in rat assessed as behavioral side effects upto 10 mg/kg, ip; assay type: organism-based; design: dose 10 mg/kg, route intraperitoneal; settings: in vivo
[13] = system: Rattus norvegicus; experiment: Antiallodynic effect in rat hind paw incision-induced nociception model at 100 mg/kg, ip; assay type: functional, organism-based; design: dose 100 mg/kg
[14] = system: Rattus norvegicus; experiment: Toxicity in rat assessed as induction of catalepsy at 10 mg/kg, ip; assay type: organism-based; design: dose 10 mg/kg, route intraperitoneal; settings: in vivo
[15] = system: Rattus norvegicus; experiment: Antiallodynic effect in rat hind paw incision-induced nociception model at 30 mg/kg, ip; assay type: functional, organism-based; design: dose 30 mg/kg
[16] = target: T1, Cannabinoid receptor 1; experiment: Displacement of [3H]CP-55940 from human cloned CB1 receptor at 10 uM

| Compound | Ratio Ki [3] | Ratio EC50 [4] | Ki [5] [nM] | Ki [6] [nM] | EC50 [7] [nM] | EC50 [8] [nM] | further results |
| --- | --- | --- | --- | --- | --- | --- | --- |
| CN1CC[C@]23c4c5ccc(O)c4O[C@H]2[C@@H](O)C=C[C@H]3[C@H]1C5 |  |  |  |  |  |  | Activity [1]: Active |
| NCC1(CC(=O)O)CCCCC1 |  |  |  |  |  |  | Activity [2]: Active |
| Cc1ccc(C(=O)NC(C)C(C)(C)C)cc1S(=O)(=O)N1CCOCC1 (stereo not drawn) | 9 | 19 | 1300 | 180 | 2400 | 125 |  |
| O=C(NCc1ccccc1)c1ccc(Br)c(S(=O)(=O)N2CCCCC2)c1 | 3 |  | 1100 | 360 |  |  |  |
| CN(Cc1ccccc1)S(=O)(=O)c1cc(C(=O)NCC(C)(C)C)ccc1Br | > 2 |  | > 1000 | 430 |  |  |  |
| CC(C)CNC(=O)c1ccc(Br)c(S(=O)(=O)N(C)Cc2ccccc2)c1 | > 3 |  | > 1000 | 340 |  |  |  |
| Cc1ccc(C(=O)NC(C)C23CC4CC(CC(C4)C2)C3)cc1S(=O)(=O)N1CCOCC1 (stereo not drawn) | 5 | 31 | 77 | 6.3 | 290 | 9.3 |  |
| COc1cccc(CNC(=O)c2ccc(Br)c(S(=O)(=O)N3CCCCC3)c2)c1 | 7 |  | 1400 | 200 |  |  |  |
| Cc1ccc(C(=O)NCC23CC4CC(CC(C4)C2)C3)cc1S(=O)(=O)N1CCOCC1 | 9 | 8 | 91 | 10 | 210 | 25 |  |
| CC(C)(C)CNC(=O)c1ccc(Br)c(S(=O)(=O)N2CCCC2)c1 | 5 |  | 2000 | 400 |  |  |  |
| CC(C)(C)CNC(=O)c1ccc(Br)c(S(=O)(=O)N2CCCCC2)c1 | 13 |  | 1300 | 100 |  |  |  |
| Cc1ccc(C(=O)NC(C(C)(C)C)C(C)(C)C)cc1S(=O)(=O)N1CCOCC1 | 9 | 44 | 310 | 34 | 920 | 21 |  |
| Cc1ccc(C(=O)N[C@@H]2C(C)(C)[C@H]3CC[C@]2(C)C3)cc1S(=O)(=O)N1CCOCC1 | 31 | 120 | 130 | 3.9 | 550 | 4.6 | Activity [9]: Active; Activity [10]: Non-toxic; Activity [11]: Active; Activity [12]: Non-toxic; Activity [13]: inactive; Activity [14]: Non-toxic; Activity [15]: inactive |
| Cc1ccc(C(=O)NC2C(C)CCCC2C)cc1S(=O)(=O)N1CCOCC1 (stereo not drawn) | 5 | 12 | 470 | 92 | 540 | 44 |  |
| CC1(C)[C@H]2CC[C@](C)(C2)[C@@H]1NC(=O)c1ccc(Br)c(S(=O)(=O)N2CCCC2)c1 | 12 | 51 | 110 | 9.4 | 220 | 4.3 |  |
| Cc1ccc(C(=O)NC2C3CC4CC(C3)CC2C4)cc1S(=O)(=O)N1CCOCC1 (stereo not drawn) | 15 | 23 | 33 | 5.6 | 270 | 12 |  |
| Cc1ccc(C(=O)NCC(C)(C)C)cc1S(=O)(=O)N1CCOCC1 | > 3 |  | > 1000 | 390 | > 1000 | 1800 |  |
| O=C(NCc1cccnc1)c1ccc(Br)c(S(=O)(=O)N2CCCCC2)c1 | 5 |  | 1800 | 320 |  |  |  |
| CC1(C)[C@H]2CC[C@](C)(C2)[C@@H]1NC(=O)c1ccc(Br)c(S(=O)(=O)N2CCOCC2)c1 | 25 | 64 | 89 | 3.5 | 560 | 8.8 |  |
| CC1(C)[C@H]2CC[C@](C)(C2)[C@@H]1NC(=O)c1ccc(Br)c(S(=O)(=O)N2CCCCC2)c1 | 7 | 42 | 93 | 13 | 280 | 6.6 |  |
| CC(C)CNC(=O)c1ccc(Br)c(S(=O)(=O)N2CCCCC2)c1 | > 2 |  | > 1000 | 410 |  |  |  |
| Cc1ccc(C(=O)NC23CC4CC(CC(C4)C2)C3)cc1S(=O)(=O)N1CCOCC1 | 14 | 12 | 260 | 19 | 570 | 48 |  |
| Cc1ccc(C(=O)N[C@H]2C(C)(C)[C@H]3CC[C@]2(C)C3)cc1S(=O)(=O)N1CCOCC1 | 11 | 35 | 540 | 48 | 880 | 25 |  |
| Cc1ccc(C(=O)N[C@H]2CC3CC[C@@]2(C)C3(C)C)cc1S(=O)(=O)N1CCOCC1 | 7 | 15 | 50 | 8.1 | 210 | 14 |  |
| CC(C)(C)CNC(=O)c1ccc(Br)c(S(=O)(=O)N2CCOCC2)c1 | 3 |  | 1300 | 450 |  |  |  |
| CN(Cc1ccccc1)S(=O)(=O)c1cc(C(=O)N[C@@H]2C(C)(C)[C@H]3CC[C@]2(C)C3)ccc1Br | > 100 |  | > 1000 | 11 |  |  | inhibition [16]: 33% |
